Publication PMC10772668 (Clinical and Translational Science, 2023)

Columns and labels:
Format in all cases: in vivo, human
Safety, TEAEs, SAD = test: Safety, TEAEs, SAD
Summary of the method: (§1)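 Safety population: all participants exposed to study drug, followed from first dose to the end‑of‑study visit. Assessments covered physical and neurological exams, AEs, SAEs and AESIs (seizure, ALT ≥2×ULN, QTc ≥500 ms, pregnancy, overdose). Lab, vital‑sign and 12‑lead/Holter ECG abnormalities were also recorded. Coding used MedDRA 23.1 (part 1) or 24.0 (part 2), with severity graded 1–4 per FDA guidance. Counts were summarised per dose group, with placebo pooled.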

Safety, TEAEs, MAD = test: Safety, TEAEs, MAD
Summary of the method: as §1

Plasma PK, PK‐CSF = conditions: for CL/F, geometric mean (%CV): after breakfast; for Vd/F: both, human, plasma, oral
Summary of the method: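 Open‑label part: single oral 10 or 40 mg dose given about 30 min after breakfast. Plasma was collected predose and at 10 postdose times, one of them coinciding with lumbar‑puncture CSF sampling. Drug was quantified by validated HPLC‑MS (LLOQ 1 ng/mL). CL/F and Vz/F were derived from plasma concentration‑time data and summarised per dose group.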

Plasma PK, MAD = conditions: for half-life: T 1/2z; for Tmax: T max, median (range)
Summary of the method: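 Oral capsules were given for 14 days (q.d. or b.i.d.) after an overnight fast of ≥8 h, with 2 h fasting post‑dose. Plasma was sampled predose and at 10–11 postdose times on days 1 and 14, predose on days 2, 3, 5, 7 and 11, and once on days 15–17. Quantification was by HPLC‑MS (LLOQ 1 ng/mL). AUCtau used tau 12 h (b.i.d.) or 24 h (q.d.). Accumulation was assessed by a linear model on log ratio and steady state by a nonlinear model on Ctrough.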

In the case of `CC(C)(C(=O)N1CCOc2c(C#N)cncc2C1)C(F)F` [SAR443820], the “Any TEAE, n (%)” value (Safety, TEAEs, SAD; SAD 30 mg (n = 6)) is reported as 3 (50.0) n (%), the “Any grade ≥3 TEAE, n (%)” value (Safety, TEAEs, SAD; SAD 30 mg (n = 6)) is reported as 0 n (%) and the “Any treatment‐emergent AESI, n (%)” value (Safety, TEAEs, SAD; SAD 30 mg (n = 6)) is reported as 0 n (%). For the same compound, the “Any treatment‐emergent SAE, n (%)” value (Safety, TEAEs, SAD; SAD 30 mg (n = 6)) was 0 n (%), the “Any TEAE, n (%)” value (Safety, TEAEs, SAD; SAD 40 mg (n = 6)) was 3 (50.0) n (%) and the “Any grade ≥3 TEAE, n (%)” value (Safety, TEAEs, SAD; SAD 40 mg (n = 6)) was 0 n (%). The “Any treatment‐emergent AESI, n (%)” value (Safety, TEAEs, SAD; SAD 40 mg (n = 6)) was 0 n (%), the “Any treatment‐emergent SAE, n (%)” value (Safety, TEAEs, SAD; SAD 40 mg (n = 6)) was 0 n (%) and the “Any TEAE, n (%)” value (Safety, TEAEs, MAD; MAD 10 mg QD (n = 8)) was 4 (50.0) n (%). For the same compound, the “Any grade ≥3 TEAE, n (%)” value (Safety, TEAEs, MAD; MAD 10 mg QD (n = 8)) was 0 n (%), the “Any treatment‐emergent AESI, n (%)” value (Safety, TEAEs, MAD; MAD 10 mg QD (n = 8)) was 0 n (%) and the “Any treatment‐emergent SAE, n (%)” value (Safety, TEAEs, MAD; MAD 10 mg QD (n = 8)) was 0 n (%). The “Any TEAE, n (%)” value (Safety, TEAEs, MAD; MAD 15 mg BID (n = 8)) was 6 (75.0) n (%), the “Any grade ≥3 TEAE, n (%)” value (Safety, TEAEs, MAD; MAD 15 mg BID (n = 8)) was 0 n (%) and the “Any treatment‐emergent AESI, n (%)” value (Safety, TEAEs, MAD; MAD 15 mg BID (n = 8)) was 1 (12.5) n (%). For the same compound, the “Any treatment‐emergent SAE, n (%)” value (Safety, TEAEs, MAD; MAD 15 mg BID (n = 8)) was 0 n (%), the “Concomitant AST increase, one participant” value (Safety, TEAEs, MAD; MAD 15 mg b.i.d.) was 1.43 ULN and the “ALT increase (AESI), one participant” value (Safety, TEAEs, MAD; MAD 15 mg b.i.d., day 9) was 2.29 ULN. For the same compound, the “ALT increase (AESI), one participant” value (Safety, TEAEs, MAD; MAD 15 mg b.i.d., day 15 (24 h post last dosing)) was 2.71 ULN, the “Any TEAE, n (%)” value (Safety, TEAEs, MAD; MAD 20 mg BID (n = 8)) was 4 (50.0) n (%) and the “Any grade ≥3 TEAE, n (%)” value (Safety, TEAEs, MAD; MAD 20 mg BID (n = 8)) was 0 n (%). The “Any treatment‐emergent AESI, n (%)” value (Safety, TEAEs, MAD; MAD 20 mg BID (n = 8)) was 0 n (%), the “Any treatment‐emergent SAE, n (%)” value (Safety, TEAEs, MAD; MAD 20 mg BID (n = 8)) was 0 n (%) and the “Any TEAE, n (%)” value (Safety, TEAEs, MAD; MAD 20 mg QD (n = 8)) was 3 (37.5) n (%). For the same compound, the “Any grade ≥3 TEAE, n (%)” value (Safety, TEAEs, MAD; MAD 20 mg QD (n = 8)) was 0 n (%), the “Any treatment‐emergent AESI, n (%)” value (Safety, TEAEs, MAD; MAD 20 mg QD (n = 8)) was 0 n (%) and the “Any treatment‐emergent SAE, n (%)” value (Safety, TEAEs, MAD; MAD 20 mg QD (n = 8)) was 0 n (%). The “CL/F, geometric mean (%CV)” value (Plasma PK, PK‐CSF; PK‐CSF 10 mg single dose) was 7.27 (29.7) L/h, the “CL/F, geometric mean (%CV)” value (Plasma PK, PK‐CSF; PK‐CSF 40 mg single dose) was 8.43 (34.2) L/h and the Vd/F (Plasma PK, PK‐CSF; 10 mg) was 83.6 L. For the same compound, the Vd/F (Plasma PK, PK‐CSF; 40 mg) was 97.7 L, the “Food effect on absorption” value (Plasma PK, PK‐CSF; capsule in fed conditions vs fasted) was “no evidence that the extent of absorption was impacted by food” and the “CLss/F, geometric mean (%CV)” value (Plasma PK, MAD; MAD 10 mg q.d., day 14) was 7.08 (25.9) L/h. For the same compound, the “CLss/F, geometric mean (%CV)” value (Plasma PK, MAD; MAD 15 mg b.i.d., day 14) was 9.16 (30.0) L/h, the “CLss/F, geometric mean (%CV)” value (Plasma PK, MAD; MAD 20 mg b.i.d., day 14) was 9.27 (24.9) L/h and the “CLss/F, geometric mean (%CV)” value (Plasma PK, MAD; MAD 20 mg q.d., day 14) was 9.40 (22.2) L/h. For the same compound, the “Overall accumulation, C max and AUCtau” value (Plasma PK, MAD; b.i.d. cohorts, day 14 vs day 1) was “around 1.5 fold”, the Cmax (Plasma PK, MAD; both, human, plasma, oral, 10 mg, C max, geometric mean (%CV), MAD 10 mg q.d., day 14) was 158 ng/mL and the half-life (Plasma PK, MAD; both, human, plasma, oral, 10 mg, geometric mean (%CV), MAD 10 mg q.d., day 14) was 8.87 h. The Tmax (Plasma PK, MAD; both, human, plasma, oral, 10 mg, MAD 10 mg q.d., day 14) was 1 h, the half-life (Plasma PK, MAD; both, human, plasma, oral, 15 mg, geometric mean (%CV), MAD 15 mg b.i.d., day 14) was 7.21 h and the Tmax (Plasma PK, MAD; both, human, plasma, oral, 15 mg, MAD 15 mg b.i.d., day 1) was 1 h. It also gave a Tmax (Plasma PK, MAD; both, human, plasma, oral, 15 mg, MAD 15 mg b.i.d., day 14) of 1 h, a half-life (Plasma PK, MAD; both, human, plasma, oral, 20 mg, geometric mean (%CV), MAD 20 mg b.i.d., day 14) of 7.37 h and a half-life (Plasma PK, MAD; both, human, plasma, oral, 20 mg, geometric mean (%CV), MAD 20 mg q.d., day 14) of 8.53 h. The Tmax (Plasma PK, MAD; both, human, plasma, oral, 20 mg, MAD 20 mg b.i.d., day 14) was 1 h and the Tmax (Plasma PK, MAD; both, human, plasma, oral, 20 mg, MAD 20 mg q.d., day 14) was 2 h.
